The values that follow come from ChEMBL document CHEMBL3526151, “Reversible disulfide formation of the glutamate carboxypeptidase II inhibitor E2072 results in prolonged systemic exposures in vivo” (Drug Metab Dispos, 2012).

Data set [1] is described as follows: Phase 1 metabolic stability in human liver microsomes assessed as compound remaining at 10 uM measured for 1 hr by LC-MS/MS analysis. The following applies: read-out: Stability. In kind it is ADME. Summed up:
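Liver microsomes (0.5 mg/ml) were incubated with 10 µM compound (final) in 100 mM potassium phosphate, pH 7.4. An NADPH-regenerating system was present: 1.3 mM NADPH, 3.3 mM glucose 6-phosphate, 3.3 mM MgCl2, 0.4 U/ml G6PDH and 50 µM sodium citrate. Runs were in duplicate, with samples taken up to 1 h and quenched with acetonitrile containing internal standard. Loss of compound was followed by LC-MS/MS.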

The nature of data set [2]: Phase 2 metabolic stability in monkey liver microsomes assessed as compound remaining at 10 uM measured for 1 hr by LC-MS/MS analysis in absence of cofactors. The following applies: rhesus monkey, read-out: Stability. In kind it is ADME, Macaca mulatta. A digest of the protocol: (§1)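 Cofactor-free controls were run for each microsomal incubation: 0.5 mg/ml liver microsomes with 10 µM compound, omitting cofactors, so that cofactor-independent degradation could be measured. Samples were taken up to 1 h, quenched with acetonitrile containing internal standard, and the percent remaining was determined by LC-MS/MS.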

The nature of data set [3]: AUC(0 to last) in Sprague-Dawley rat at 0.1 mg/kg, iv administered as bolus injection measured under fasted conditions by LC-MS/MS analysis. In kind it is ADME, organism-based. On the set-up: time 0 - last, dose 0.1 mg/kg, route intravenous. Conditions: plasma. Summed up: (§2)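 Male Sprague-Dawley rats (280–330 g), jugular vein cannulated, fasted overnight until 4 h post-dose. Single tail-vein bolus of 0.1, 1, 10 or 30 mg/kg in 50 mM HEPES buffered saline, pH 7.4. Blood drawn 0–24 h into heparin tubes containing NEM. Plasma quantified by LC-MS/MS after NEM derivatization. Noncompartmental analysis: AUClast by linear trapezoidal rule, Cl = dose/AUC0-∞. Mean ± S.D., n = 4–9.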

Data set [4] in a line: Phase 2 metabolic stability in human liver microsomes assessed as compound remaining at 10 uM measured for 1 hr by LC-MS/MS analysis. In kind it is ADME. The following applies: read-out: Stability. A digest of the protocol: (§3)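 For glucuronidation, compound was preincubated at 37°C in 50 mM Tris-HCl, pH 7.5, with 0.5 mg/ml liver microsomes, 8 mM MgCl2 and 25 µg/ml alamethicin. Reactions were started in duplicate with 2 mM UDPGA (final). Samples were taken up to 1 h, quenched with acetonitrile containing internal standard, and compound disappearance was measured by LC-MS/MS.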

Data set [5] is described as follows: Cmax in Sprague-Dawley rat kidney at 10 mg/kg/day, po administered for 5 days measured per gm of tissue by LC-MS/MS analysis. In kind it is ADME, organism-based. On the set-up: dose 10 mg/kg/day, route oral. Summed up: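 Male Sprague-Dawley rats were dosed orally with 10 mg/kg/day, either once or daily for 5 days; n = 4 per group. Blood was taken by cardiac puncture and liver, kidney, brain and sciatic nerve were collected at 0–8 h post-dose. Tissues were homogenized in PBS containing NEM at equal volume per gram. NEM-derivatized analyte was extracted with methanol and quantified by LC-MS/MS (1–5000 ng/ml). Cmax is the observed value.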

Data set [6] is described as follows: Tmax in cynomolgus monkey at 5 mg/kg, iv administered as bolus injection by LC-MS/MS analysis. It counts as ADME, organism-based, Macaca fascicularis. On the set-up: dose 5 mg/kg, route intravenous. Conditions: in vivo. A digest of the protocol:
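Cynomolgus monkeys (n=3) dosed at 5 mg/kg nominal, TCEP-treated 50 mM HEPES solution, either as i.v. bolus (cephalic or saphenous vein) or orally. Arterial cannula blood into heparin/NEM tubes for up to 9 days. Plasma parent and homodisulfide measured by LC-MS/MS; Tmax observed.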

Data set [7] in a line: Half life in Sprague-Dawley rat at 10 mg/kg, po administered via gavage measured under fed conditions by LC-MS/MS analysis. On the set-up: dose 10 mg/kg, route oral. It counts as ADME, organism-based. Conditions: in vivo.
A short description of data set [8]: Primary phase half life in Sprague-Dawley rat at 10 mg/kg, iv by LC-MS/MS analysis. In kind it is ADME, organism-based. On the set-up: dose 10 mg/kg, route intravenous. The following applies: in vivo, read-out: alphat1/2 (converted).
Data set [9] can be described thus: Clearance in Sprague-Dawley rat at 30 mg/kg, iv administered as bolus injection measured under fasted conditions by LC-MS/MS analysis. It counts as ADME, organism-based. On the set-up: dose 30 mg/kg, route intravenous. The following applies: in vivo. Summed up:
as §2

Data set [10] in a line: Phase 2 metabolic stability in dog liver microsomes assessed as compound remaining at 10 uM measured for 1 hr by LC-MS/MS analysis in absence of cofactors. It counts as ADME, Canis lupus familiaris. The following applies: read-out: Stability. A digest of the protocol: as §1
The next data set has as its system Cynomolgus monkey. Nature of the data set: AUC(0 to infinity) in cynomolgus monkey at 5 mg/kg, po by LC-MS/MS analysis. On the set-up: dose 5 mg/kg, route oral, time infinity. It counts as ADME, organism-based, Macaca fascicularis, Plasma. The following applies: in vivo. Summed up:
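Cynomolgus monkeys (n = 3) dosed orally at a nominal 5 mg/kg in TCEP-treated 50 mM HEPES solution. Blood taken via iliac or femoral arterial cannula up to 9 days into heparin/NEM tubes. Plasma analyzed by LC-MS/MS. Cl/F and Vd/F derived noncompartmentally.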

Data set [11] in a line: AUC(0 to last) in Sprague-Dawley rat at 30 mg/kg, iv administered as bolus injection measured under fasted conditions by LC-MS/MS analysis. It counts as ADME, organism-based. On the set-up: time 0 - last, dose 30 mg/kg, route intravenous. Conditions: plasma. A digest of the protocol:
as §2

The nature of data set [12]: Protein binding in cynomolgus monkey serum at 10 uM after 1 hr by LC-MS/MS analysis. In kind it is ADME, Macaca fascicularis. The following applies: read-out: PB (converted). A digest of the protocol: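 Serum from the named species spiked to 10 μM and held 1 h at 37°C, then ultrafiltered through a 5000 Da cutoff device (45 min, 37°C, 1800g). Filtrate and unfiltered serum extracted and measured by LC-MS/MS; % bound = 100 − (Cu/Cs × 100).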

Data set [13] can be described thus: Tmax in Sprague-Dawley rat at 10 mg/kg, iv by LC-MS/MS analysis. On the set-up: dose 10 mg/kg, route intravenous. Conditions: in vivo. In kind it is ADME, organism-based.
Data set [14] in a line: Half life in Sprague-Dawley rat at 30 mg/kg, iv administered as bolus injection measured under fasted conditions by LC-MS/MS analysis. It counts as ADME, organism-based. Conditions: in vivo. On the set-up: dose 30 mg/kg, route intravenous.
The nature of data set [15]: Clearance in Sprague-Dawley rat at 1 mg/kg, iv administered as bolus injection measured under fasted conditions by LC-MS/MS analysis. In kind it is ADME, organism-based. On the set-up: dose 1 mg/kg, route intravenous. Conditions: in vivo. Summed up:
as §2

Data set [16] is described as follows: AUC(0 to infinity) in Sprague-Dawley rat at 1 mg/kg, iv administered as bolus injection measured under fasted conditions by LC-MS/MS analysis. In kind it is ADME, organism-based. On the set-up: time infinity, dose 1 mg/kg, route intravenous. Conditions: plasma. Summed up:
as §2

Data set [17] can be described thus: Volume of distribution in Sprague-Dawley rat at 30 mg/kg, iv administered as bolus injection measured under fasted conditions by LC-MS/MS analysis. Conditions: in vivo. In kind it is ADME, organism-based. On the set-up: dose 30 mg/kg, route intravenous. Summed up:
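Jugular-cannulated male Sprague-Dawley rats, 280–330 g, fasted overnight to 4 h post-dose. Single dose in 50 mM HEPES-buffered saline pH 7.4, by oral gavage or as tail-vein i.v. bolus. Blood into heparin/NEM tubes at 0–24 h. Plasma measured by LC-MS/MS; noncompartmental analysis; Tmax observed; Vd = dose/(AUCinf·λz).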

A short description of data set [18]: Apparent oral clearance in Sprague-Dawley rat at 10 mg/kg, po administered via gavage measured under fed conditions by LC-MS/MS analysis. On the set-up: dose 10 mg/kg, route oral. It counts as ADME, organism-based. Conditions: in vivo. A digest of the protocol: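 Nonfasted male Sprague-Dawley rats given a single 10 mg/kg oral dose in 50 mM HEPES buffered saline, pH 7.4. Plasma collected 0.25–24 h into heparin/NEM tubes and assayed by LC-MS/MS. Noncompartmental parameters derived, including Cl/F and Vd/F. Mean ± S.D., n = 6–9.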

Data set [19] is described as follows: Phase 2 metabolic stability in monkey liver microsomes assessed as compound remaining at 10 uM measured for 1 hr by LC-MS/MS analysis. In kind it is ADME, Macaca mulatta. Conditions: rhesus monkey, read-out: Stability. Summed up:
as §3

In the case of `O=C(O)c1cccc(-c2cccc(CCS)c2C(=O)O)c1`, the remaining at 1 h, 10 µM in data set [1], in data set [2], in [4], in data set [10] and in [19] was more than 90% in each case. Further, the exposure AUC(0-t) in data set [3] was 1800 ng·h/mL; in [11], 202000 ng·h/mL. This compound also displayed a Cmax in data set [5] of 388 ng/g. The time to peak (Tmax) in [6] came to 4.8 min; in data set [13], 6.6 min. The half-life was 165 min in data set [7], 52.2 min in data set [8] and 244 min in data set [14]. The clearance was 3 mL/min/kg in data set [9] and 0.833 mL/min/kg in data set [15]. Further, the AUC in the data set on Cynomolgus monkey worked out at 24935.6 ng·h/mL. Further, the fraction unbound at 1 h, 10 µM in data set [12] was 0.101. In data set [16], the AUC(0-inf) was 13000 ng·h/mL. Moreover, the Vd in data set [17] came to 1.08 L/kg. Moreover, in [18], the CL/F was 5 mL/min/kg.
